The values below come from the array DNA melting data of Ke et al. (doi:10.1101/2024.01.08.574731).

The nature of data set [1]: folding enthalpy; higher = less favourable; fluorescence melt of hairpins on a sequencing array, two-state fit. The note with it: sodium 0.088 M. The gist of the method: (§1)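 In 50 mM Na-HEPES pH 8.0 containing 25 mM NaCl, hairpins from the library on a sequenced MiSeq flow cell were imaged for Cy3 fluorescence at 2.5 °C steps up to 60 °C, with Cy3 and quencher oligos annealed. After normalisation to pre-quench Cy3 and to control constructs, two-state fits with bootstrapping gave melting temperature and folding enthalpy. Four replicates were combined by inverse-variance weighting, and fitted temperatures were shifted up by 9.35 °C to match UV melts.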

Data set [2] can be described thus: melting temperature; fluorescence melt of hairpins on a sequencing array, two-state fit, raised by 9.35 °C to match UV melts. The note with it: sodium 0.088 M. In outline: as §1

For GATCTTATGAAAGATC ((((((....)))))), the folding enthalpy in data set [1] was -30.6 kcal/mol. In addition, the Tm in data set [2] came to 40.6 °C.
As to GATCTTCACGAAGATC ((((((....)))))), the folding enthalpy in data set [1] is -40.1 kcal/mol. In data set [2], the Tm amounted to 49.2 °C.
For the sequence GATCTTCACTAAGATC ((((((....)))))), the folding enthalpy in data set [1] is -29.7 kcal/mol. In data set [2], the Tm is 43.9 °C.
In the same order, the values of GATCTTCATAAGATC ((((((...)))))) are -28.4 kcal/mol and 43.4 °C.
In the same order, the values of GATCTTCATGAAGATC ((((((....)))))) are -43.4 kcal/mol and 51.1 °C.
In the same order, the values of GATCTTCCCGAAGATC ((((((....)))))) are -40.8 kcal/mol and 49.4 °C.
With GATCTTCCGGAAGATC ((((((....)))))), in data set [1], the folding enthalpy was -55.2 kcal/mol. The Tm in data set [2] was 53.1 °C.
With GATCTTCGTTAAGATC ((((((....)))))), in data set [1], the folding enthalpy is -32.2 kcal/mol. Further, in data set [2], the Tm came out at 43 °C.
As for GATCTTCTACAAGATC ((((((....)))))), the folding enthalpy in data set [1] is -30.3 kcal/mol. Moreover, the Tm in data set [2] worked out at 41.9 °C.
The corresponding values for GATCTTCTATAAGATC ((((((....)))))) are -30.3 kcal/mol and 43.5 °C.
Take GATCTTCTGTAAGATC ((((((....)))))): the folding enthalpy in data set [1] is -34.7 kcal/mol. In data set [2], the Tm is 43.1 °C.
In the case of GATCTTCTTAAAGATC ((((((....)))))), the folding enthalpy in data set [1] is -32.7 kcal/mol. In addition, in data set [2], the Tm came out at 46 °C.
The corresponding values for GATCTTCTTTAAGATC ((((((....)))))) are -38 kcal/mol and 43.3 °C.
Consider GATCTTGAACAAGATC ((((((....)))))), for which the folding enthalpy in data set [1] is -34.8 kcal/mol. The Tm in data set [2] came out at 49.2 °C.
In the same order, the values of GATCTTGACAAAGATC ((((((....)))))) are -44 kcal/mol and 52.7 °C.
The corresponding values for GATCTTGATGAAGATC ((((((....)))))) are -23.4 kcal/mol and 44.1 °C.
In the same order, the values of GATCTTGCATAAGATC ((((((....)))))) are -39.9 kcal/mol and 50.9 °C.
For the sequence GATCTTGCCAAGATC ((((((...)))))), the folding enthalpy in data set [1] is -26.1 kcal/mol. The Tm in data set [2] was 47.5 °C.
Take GATCTTGCGTAAGATC ((((((....)))))): the folding enthalpy in data set [1] is -39.6 kcal/mol. In data set [2], the Tm worked out at 43.6 °C.
In the same order, the values of GATCTTGCTAAAGATC ((((((....)))))) are -38.1 kcal/mol and 53.2 °C.
In the same order, the values of GATCTTGCTAAGATC ((((((...)))))) are -31.8 kcal/mol and 45.4 °C.
In the same order, the values of GATCTTGTAAAGATC ((((((...)))))) are -43.5 kcal/mol and 53.8 °C.
Take GATCTTGTCAAAGATC ((((((....)))))): the folding enthalpy in data set [1] is -41.9 kcal/mol. Besides, the Tm in data set [2] was 54.8 °C.
In the same order, the values of GATCTTGTGGAAGATC ((((((....)))))) are -29.4 kcal/mol and 41.3 °C.
In the same order, the values of GATCTTTAACAAGATC ((((((....)))))) are -32.6 kcal/mol and 38.1 °C.
The corresponding values for GATCTTTCGGAAGATC ((((((....)))))) are -33.4 kcal/mol and 43.9 °C.
In the case of GATCTTTCTCAAGATC ((((((....)))))), in data set [1], the folding enthalpy was -33.4 kcal/mol. The Tm in data set [2] amounted to 42.6 °C.
GATCTTTGACAAGATC ((((((....)))))): the folding enthalpy in data set [1] was -25.1 kcal/mol. In addition, the Tm in data set [2] amounted to 39.4 °C.
The corresponding values for GATCTTTGATAAGATC ((((((....)))))) are -25.5 kcal/mol and 42.6 °C.
GATCTTTGTGAAGATC ((((((....)))))): the folding enthalpy in data set [1] was -41.7 kcal/mol. In data set [2], the Tm was 47.7 °C.
For GATCTTTGTTAAGATC ((((((....)))))), the folding enthalpy in data set [1] was -33.6 kcal/mol. Besides, in data set [2], the Tm was 44 °C.
In the same order, the values of GATCTTTTGAAGATC ((((((...)))))) are -27.8 kcal/mol and 43.6 °C.
GATCTTTTTCAAGATC ((((((....)))))): the folding enthalpy in data set [1] is -33.6 kcal/mol. Besides, in data set [2], the Tm came to 42.3 °C.
In the same order, the values of GATGAAGAAATTCATC ((((((....)))))) are -24.9 kcal/mol and 43.3 °C.
Consider GATGACACGAAAGTGATC (((..(((....)))))), for which the folding enthalpy in data set [1] was -11.4 kcal/mol. In data set [2], the Tm amounted to 30.9 °C.
In the same order, the values of GATGACGAAAGTCATC ((((((....)))))) are -36.3 kcal/mol and 67.4 °C.
The corresponding values for GATGACGGAAACGTTATC (((.(((....))).))) are -29.6 kcal/mol and 46.2 °C.
In the same order, the values of GATGAGCGAAAGCTGATC (((.(((....))).))) are -22.1 kcal/mol and 45.9 °C.
